Test results reported in PubChem BioAssay AID624204 (Sanford-Burnham Center for Chemical Genomics, 2012).
About 770 (0.21%) of roughly 360,000 compounds were called active. This excerpt belongs to a sample that is enriched for actives. Unmarked numbers belong to inactive results.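 The calls were made as follows: active = inhibition at least 30% at 10 µM, raw YFP signal under a set limit, fluorescence ratio 0.5 to 1.5; inactive = the rest.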

Biological target: Sentrin-specific protease 1 (Homo sapiens) (UniProt Q9P0U3)
Assay: human SENP1 catalytic domain inhibitors, primary screen, biochemical, FRET, uHTS (AID 624204);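 also: 0% = enzyme with DMSO and 100% = no enzyme wells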
Conditions: recombinant SENP1 catalytic domain, CyPet-SUMO1-YPet FRET cleavage; at 10 µM; hits give high values
Method in brief: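 Material – human SENP1 catalytic domain · Input – SENP1 enzyme, 20 pM final · Compound dosing – single concentration of 10 µM compound, 0.5% DMSO final · Timing – enzyme reaction for 50 min at room temperature, dark · Measured by – FRET fluorescence in CFP and YFP emission channels · Control set – no-enzyme wells low, DMSO-plus-enzyme wells high control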

Chain of Sentrin-specific protease 1 (Homo sapiens) (Q9P0U3 419-644 limits assumed): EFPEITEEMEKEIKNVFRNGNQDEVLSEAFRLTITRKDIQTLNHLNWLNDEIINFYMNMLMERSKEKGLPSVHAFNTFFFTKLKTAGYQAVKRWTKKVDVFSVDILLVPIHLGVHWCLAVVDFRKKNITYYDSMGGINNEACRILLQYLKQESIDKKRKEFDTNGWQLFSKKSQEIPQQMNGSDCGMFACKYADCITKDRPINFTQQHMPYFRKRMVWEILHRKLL

**Q.** With `CN(C)CCN(Cc1ccccc1)S(=O)(=O)c1csc(C(N)=O)c1` as the compound, how does the inhibition read?
**A.** 3.33%

**Q.** For `O=C(CSc1nnc(-c2ccncc2)n1-c1ccc(Cl)cc1)Nc1ccc(C(=O)O)cc1`, which inhibition is on record?
**A.** 0.469%

**Q.** Which inhibition does the source give for `COCC1CCN(C(=O)C2CCC(=O)N(Cc3cccc(C(F)(F)F)c3)C2)CC1` (stereo unspecified) here?
**A.** 2.83%

**Q.** How did the inhibition turn out when `CCOc1cc(/C=C2\C(=N)N3N=C(C)SC3=NC2=O)ccc1OCCOc1ccccc1` was run?
**A.** -3.15%

**Q.** `CCN(CC)S(=O)(=O)c1ccc2c3c(cccc13)C(=O)S2` was tested. Which inhibition did it give?
**A.** -5.16%

**Q.** How did the inhibition turn out when `Cc1ccc(Nc2nc(Cl)c(C=O)s2)cc1` was run?
**A.** -32.5%

**Q.** How did the inhibition turn out when `Cc1ccc(Nc2nc(N)nc(CSc3nnc(C)s3)n2)cc1` was run?
**A.** 3.47%

**Q.** `Cc1ccc(Nc2ccccc2N)cc1` was tested. Which inhibition did it give?
**A.** 54.5% (active)

**Q.** For `O=C(Nc1cccc(OCC(=O)N2CCOCC2)c1)C1CCCCC1`, which inhibition is on record?
**A.** -0.72%

**Q.** `CCC1CCCCN1CCNC(=O)c1[nH]c(C)c(C(C)=O)c1C` (stereo unspecified) was tested. Which inhibition did it give?
**A.** -5.33%

**Q.** Which inhibition does the source give for `CCCNC(=O)c1cc(C2CCCCN2S(=O)(=O)c2ccc(C#N)cc2)on1` (stereo unspecified) here?
**A.** 2.5%

**Q.** For `Cc1cccc(C)c1Nc1c(-c2ccccc2O)nc2ncccn12`, which inhibition is on record?
**A.** 32.1% (active)

**Q.** Which inhibition does the source give for `O=C(Cc1ccc(Cl)cc1)NC(=S)Nc1ccccc1O` here?
**A.** 0.309%

**Q.** For `Cc1ccc(CN2CCN(Cc3cccc(C)n3)CC2CCO)cc1` (stereo unspecified), which inhibition is on record?
**A.** -3.82%

**Q.** With `CCCS(=O)(=O)N1CCCC(C(=O)NCCN2CCCCC2C)C1` (stereo unspecified) as the compound, how does the inhibition read?
**A.** -23.8%

**Q.** With `CCOc1cc(/C=C2\SC(N3CCCC(C)C3)=NC2=O)ccc1O` (stereo unspecified) as the compound, how does the inhibition read?
**A.** 58.5% (active)

**Q.** `CC(C)=CCN1CCN(Cc2cc3ccccc3[nH]2)CC1CCO` (stereo unspecified) was tested. Which inhibition did it give?
**A.** -16.2%

**Q.** With `COc1ccc(CC2c3cc(OC)c(OC)cc3CC[N+]2(C)CCC(=O)OCCCCCOC(=O)CC[N+]2(C)CCc3cc(OC)c(OC)cc3C2Cc2ccc(OC)c(OC)c2)cc1OC` (stereo unspecified) as the compound, how does the inhibition read?
**A.** -1.31%

**Q.** With `Cc1ncc(CO)c(/C=N/NC(=O)c2cccc(S(=O)(=O)N3CCCC3)c2)c1O` as the compound, how does the inhibition read?
**A.** -24.8%

**Q.** For `O=[N+]([O-])c1cc(S(=O)(=O)Nc2cccc(Cl)c2)ccc1N=Nc1c(O)[nH]c2ccccc12`, which inhibition is on record?
**A.** 7.59%

**Q.** `Cc1ccc(NC(=O)COC(=O)CCc2nc3ccccc3n2-c2ccccc2)c(C)c1` was tested. Which inhibition did it give?
**A.** 0.304%

**Q.** With `CS(=O)(=O)Nc1ccccc1N=C(c1ccccc1)c1ccccc1` as the compound, how does the inhibition read?
**A.** 1.89%

**Q.** With `COC1C(CO)OC(n2cnc3c(=S)nc(N)[nH]c32)C1O` (stereo unspecified) as the compound, how does the inhibition read?
**A.** 0.119%

**Q.** For `CNCC[C@H](Oc1ccc(C(F)(F)F)cc1)c1ccccc1`, which inhibition is on record?
**A.** -0.124%

**Q.** Which inhibition does the source give for `Nn1c(SCc2ccccc2)nnc1C1CCCCC1` here?
**A.** 3.72%

**Q.** `Cc1ccc(S(=O)(=O)n2cccc2CO)cc1` was tested. Which inhibition did it give?
**A.** -0.0494%

**Q.** Which inhibition does the source give for `O=C(CCN1C(=O)/C(=C/c2cccs2)SC1=S)NNC(=O)c1cccc(O)c1` here?
**A.** 72.7% (active)

**Q.** With `COCC(C)NC(=O)c1ccc(-n2nc(C(F)(F)F)cc2-c2cccs2)cc1` (stereo unspecified) as the compound, how does the inhibition read?
**A.** -1.75%

**Q.** For `O=C(COC(=O)Cn1cnc2ccccc21)Nc1cccc2c1C(=O)c1ccccc1C2=O`, which inhibition is on record?
**A.** 49.1% (active)

**Q.** Which inhibition does the source give for `Cn1nnnc1SCC(=O)Nc1ccccc1C(=O)NC1CC1` here?
**A.** -4.1%

**Q.** How did the inhibition turn out when `CC(=O)c1cccc(-c2cnc3c(NC=O)cc(-c4ccc(N(C)C)cc4)cn23)c1` was run?
**A.** 50% (active)

**Q.** Which inhibition does the source give for `Cc1cccc(N(C(=O)Cc2cccs2)C(C(=O)NCc2ccco2)c2ccncc2)c1` (stereo unspecified) here?
**A.** -0.142%

**Q.** For `COc1ccc(N2CCC(N3CCN(C)C(CCO)C3)CC2)cc1` (stereo unspecified), which inhibition is on record?
**A.** -1.06%

**Q.** For `O=C(O)CCCC(=O)N1N=C(c2ccco2)CC1c1ccco1` (stereo unspecified), which inhibition is on record?
**A.** 0.794%

**Q.** With `CC(=O)NC1(c2cccc(F)c2)CCN(CC(=O)NC(C)C)CC1` as the compound, how does the inhibition read?
**A.** -0.563%

**Q.** How did the inhibition turn out when `c1coc(-c2nc3nc4ccccc4n3nc2-c2ccco2)c1` was run?
**A.** 86.8% (active)

**Q.** With `Cc1nn(-c2ccccc2)c(CC(C)(C)C(=O)O)c1C(=O)O` as the compound, how does the inhibition read?
**A.** 1.05%

**Q.** `CC1(C(=O)NCc2ccccc2)CSCC(=O)N1CCCn1ccnc1` (stereo unspecified) was tested. Which inhibition did it give?
**A.** 0.15%

**Q.** For `NC1=NN(c2cccc(C(=O)O)c2)C(=O)C1`, which inhibition is on record?
**A.** 4.58%

**Q.** With `Cc1ccc(S(=O)(=O)NC2CCCCCC2)cc1C(N)=O` as the compound, how does the inhibition read?
**A.** 1.4%

**Q.** `COc1ccccc1-c1noc(CSc2nc(C)cc(=O)[nH]2)n1` was tested. Which inhibition did it give?
**A.** 0.334%

**Q.** Which inhibition does the source give for `Cn1c(-c2sc3cc(C(F)(F)F)cnc3c2-c2ccccc2)n[nH]c1=S` here?
**A.** 31.9% (active)

**Q.** Which inhibition does the source give for `O=C(c1cccs1)N(Cc1cc2ccccc2[nH]c1=O)CC1CCCO1` (stereo unspecified) here?
**A.** 0.621%

**Q.** With `CCNc1nc(N)nc(-c2cc(Cl)ccc2OC)n1` as the compound, how does the inhibition read?
**A.** 0.684%

**Q.** For `Brc1cc(/C=N/n2cnnc2)oc1Br`, which inhibition is on record?
**A.** 2.85%

**Q.** For `CC(C)Oc1ccc(C(CC(=O)N2CCOCC2)C(C)C)cc1` (stereo unspecified), which inhibition is on record?
**A.** 1.52%

**Q.** For `Cc1cc(C)cc(C(=O)OCC(=O)NCCNC(=O)COC(=O)c2cc(C)cc(C)c2)c1`, which inhibition is on record?
**A.** 0.612%

**Q.** With `CC(C)c1ccc(S(=O)(=O)N2CCC3(CC2)OCCO3)cc1` as the compound, how does the inhibition read?
**A.** -0.675%

**Q.** Which inhibition does the source give for `CCN(CC)S(=O)(=O)c1cc([N+](=O)[O-])ccc1N=Nc1c(O)n(C)c2ccccc12` here?
**A.** 38.9% (active)

**Q.** For `O=C1CCC[C@@H]2CC(N3CCCCC3)C[C@@H]3CCN1[C@H]23` (stereo partly specified), which inhibition is on record?
**A.** -1.06%

**Q.** How did the inhibition turn out when `O=C1C=C(c2cccc(Cl)c2O)C[C@@H](c2ccc(F)cc2)C1` was run?
**A.** 54.2% (active)

**Q.** With `COc1ccc(C=C2CCC3C(CCCC34OCCO4)C2=O)cc1` (stereo unspecified) as the compound, how does the inhibition read?
**A.** 0.924%

**Q.** For `Cc1c(CN2CCC(n3nccc3NC(=O)CCc3ccccc3)CC2)cnn1C`, which inhibition is on record?
**A.** 2.13%

**Q.** How did the inhibition turn out when `O=C(CNC(=O)N1CC(=O)Nc2ccccc21)Nc1ccc(Br)cc1F` was run?
**A.** -5.9%

**Q.** For `CCCCCn1nnnc1C1c2ccccc2C(=O)N1Cc1ccco1` (stereo unspecified), which inhibition is on record?
**A.** 2.03%

**Q.** For `CNC(=S)N/N=C/c1ccc(N2CCOCC2)s1`, which inhibition is on record?
**A.** -70.3%
